Compounds with a hit are over-represented: about 2.9% of the library has one in this group of screens.
SENP8 block-1 – inhibitors of human SENP8 protease; Q96LD8; recombinant SENP8, Nedd8 substrate fluorescence; inhibition, % at 20 µM; 360,000 compounds, 0.64% hits; AID 602440; in the data active = inhibition mostly above about 40%, no sharp cut-off; inactive = mostly below about 27%
SENP1 inh – blocks the human SENP1 SUMO protease catalytic domain; Q9P0U3; recombinant SENP1 catalytic domain, CyPet-SUMO1-YPet FRET cleavage; inhibition, % at 10 µM; 360,000 compounds, 0.21% hits;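 active = inhibition at least 30% at 10 µM, raw YFP signal under a set limit, fluorescence ratio 0.5 to 1.5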
Target sequence (Q9P0U3 419-644 limits assumed): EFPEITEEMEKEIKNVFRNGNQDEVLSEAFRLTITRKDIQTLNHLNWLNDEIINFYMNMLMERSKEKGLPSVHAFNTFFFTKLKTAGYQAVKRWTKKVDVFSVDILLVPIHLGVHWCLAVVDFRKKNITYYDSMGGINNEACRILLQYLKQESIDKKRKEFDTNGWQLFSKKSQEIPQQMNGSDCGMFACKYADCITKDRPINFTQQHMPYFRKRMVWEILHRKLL
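System: Recombinant human SENP1 catalytic domain, His6-tagged | Incubation: Enzyme reaction for 50 min at room temperature, dark | Medium: Tris pH 8 with BME, BSA, NP40 and catalase | Also added: 25 nM SUMO1 FRET substrate | Compound: 10 µM single point, 0.5% DMSO | Measured by: FRET fluorescence in CFP and YFP emission channels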
SENP7 inh – blocks the human protease SENP7 | recombinant SENP7, Z-RLRGG-aminoluciferin luminescence, 40 min | inhibition, % at 5 µM | 330,000 compounds, 1.5% hits;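 active = inhibition above about 50% at the single test dose, limit read from the data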
Apaf1 inhib – inhibitors of human Apaf-1 apoptosome. inhibition, % at 20 µM. 330,000 compounds, 0.71% hits. reconstituted apoptosome caspase-3 activity, DEVD-Rh110 fluorescence. AID 489030; active = inhibition of at least 40% at 20 µM
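Assay system: Apoptosome proteins | Medium: pH 7.5 Hepes buffer with CHAPS, BSA, DTT | Also added: Cytochrome c and DEVD-Rh110 substrate | Times: 30 min plus 50 min, RT | Detection: Rhodamine 110 fluorescence at Ex 480/Em 540 nm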
SENP6 inh – SENP6 protease inhibition. 330,000 compounds, 1.8% hits. Recombinant SENP6 catalytic domain, aminoluciferin luminescence. inhibition, % at 10 µM;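 active = inhibition above about 50% at the single tested dose, limit read from the data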
Target sequence (Q9GZR1 628-1112 limits assumed): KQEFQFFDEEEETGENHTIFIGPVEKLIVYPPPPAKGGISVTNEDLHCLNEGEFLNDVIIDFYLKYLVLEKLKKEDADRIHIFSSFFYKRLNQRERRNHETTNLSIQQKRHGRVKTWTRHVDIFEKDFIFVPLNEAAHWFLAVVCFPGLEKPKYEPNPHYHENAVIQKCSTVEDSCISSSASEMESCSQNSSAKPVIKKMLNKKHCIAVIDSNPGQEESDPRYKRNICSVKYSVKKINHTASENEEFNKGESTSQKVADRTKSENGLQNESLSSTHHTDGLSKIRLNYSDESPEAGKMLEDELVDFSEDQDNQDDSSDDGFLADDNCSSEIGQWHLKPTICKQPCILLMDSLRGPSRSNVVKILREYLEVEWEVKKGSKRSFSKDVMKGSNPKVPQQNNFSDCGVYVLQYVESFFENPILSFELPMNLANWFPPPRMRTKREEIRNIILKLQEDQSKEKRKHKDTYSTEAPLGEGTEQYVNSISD
SENP8 block-2 – SENP8 protease inhibition; Q96LD8; purified SENP8, Z-RLRGG-aminoluciferin cleavage, luminescence; inhibition, % at 10 µM; 330,000 compounds, 1.2% hits; AID 2540; in the data active = inhibition above about 50%
SENP8 conf – confirmation of human SENP8 protease inhibitors; shares compounds with SENP7 inh; Recombinant SENP8, Z-RLRGG-aminoluciferin luminescence, 60 min; inhibition, % at 12.5 µM; 6,200 compounds, 40% hits;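 active = mean inhibition across replicates above about 50%, limit read from the data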
SENP6 confirm – confirmation of human SENP6 protease inhibitors | 6,200 compounds, 58% hits | shares compounds with SENP7 inh | inhibition, % at 12.5 µM | recombinant SENP6, Z-RLRGG-aminoluciferin luminescence
SENP7 confirm – confirmation of human SENP7 protease inhibitors; recombinant SENP7, Z-RLRGG-aminoluciferin luminescence, 40 min; AID 488917; 6,200 compounds, 69% hits; shares compounds with SENP7 inh; inhibition, % at 12.5 µM
Casp3 select – caspase-3 inhibition (SENP selectivity assay). shares compounds with SENP7 inh. purified caspase-3, Z-DEVD-aminoluciferin luminescence, 60 min. inhibition, % at 12.5 µM. 6,200 compounds, 60% hits;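 active = mean inhibition above about 50%, limit read from the data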
SENP luc ctr – counter-screen for SENP inhibitors: luminescence interference; shares compounds with SENP7 inh; 6,200 compounds, 39% hits; Pre-incubated SENP8/Z-RLRGG-aminoluciferin, luciferase luminescence interference; inhibition, % at 12.5 µM;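 active = mean inhibition above about 50% when retested at one dose, limit read from the data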
A number is an active result; i = inactive; nt = not tested or not shown.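 The calls were made as follows, unless noted: active = mean inhibition above about 50% in the one-dose retest (limit read from the data); inactive = the rest.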

SMILES	SENP8 block-1	SENP1 inh	SENP7 inh	Apaf1 inhib	SENP6 inh	SENP8 block-2	SENP8 conf	SENP6 confirm	SENP7 confirm	Casp3 select	SENP luc ctr
CCc1ccc(NC(=O)C(CC)c2ccccc2)cc1 (centres undefined)	i	i	i	i	i	i	nt	nt	nt	nt	nt
CCCc1ccc(-c2cc(C(=O)N/N=C/c3ccc([N+](=O)[O-])o3)c3ccccc3n2)cc1	i	i	i	i	i	i	nt	nt	nt	nt	nt
CCC(C)N(C(=O)CN1C(=O)NC2(CCc3ccccc32)C1=O)C1CCS(=O)(=O)C1 (centres undefined)	i	i	i	i	i	i	nt	nt	nt	nt	nt
CCc1ccc2oc(-c3ccc(OC)cc3)cc(=Nc3c(C)n(C)n(-c4ccccc4)c3=O)c2c1	i	i	99	i	97	84	i	i	i	i	i
N#C/C(=N\Nc1cccc([N+](=O)[O-])c1)C(=O)c1ccc(Br)cc1	i	i	i	i	72	60	i	66	i	i	59
O=C(Nc1cccc(Cl)c1)NC1CCN(C2CCCCC2)C1 (centres undefined)	i	i	i	i	i	i	nt	nt	nt	nt	nt
O=C(Cn1nnc(-c2ccc3c(c2)OCO3)n1)Nc1ccccc1C(=O)O	i	i	60	i	89	80	i	87	97	87	87
C=C(C)CN(CC)c1nc(N)c2c(N)nc3c(c2c1C#N)CC(=O)N3C12CC3CC(CC(C3)C1)C2	i	i	i	i	85	86	i	i	i	i	i
O=C(Nc1cccnc1Cl)c1noc2c1CCc1ccccc1-2	i	i	65	i	i	i	i	i	i	i	i
CCOC(=O)C1=CCN(S(=O)(=O)c2ccc(Br)cc2)C1c1cccc(C)c1 (centres undefined)	i	i	nt	nt	nt	nt	nt	nt	nt	nt	nt
CSCCC(NC(=O)c1ccccc1Cl)C(=O)Nc1ccncc1 (centres undefined)	i	i	i	i	i	i	nt	nt	nt	nt	nt
O=C(Nc1ccc(F)cc1)c1cc2ccccc2o1	i	i	86	i	86	76	80	82	97	86	64
CC1(C)OC(=O)C2=C(C[C@@H](C3CCCC3)O[C@H]2CCc2cccc(Cl)c2)O1	i	i	nt	nt	nt	nt	nt	nt	nt	nt	nt
COc1ccc(-c2ccc(SCC(=O)NC3CCCCC3)nn2)cc1	i	i	i	i	i	i	nt	nt	nt	nt	nt
COc1ccc2nc(NC(=O)c3ccoc3C)sc2c1	i	i	100	i	101	97	97	100	103	98	97
CN(C(=O)COC(=O)c1ccccc1OCc1ccc(Cl)cc1)c1c(N)n(Cc2ccccc2)c(=O)[nH]c1=O	i	i	i	i	i	i	nt	nt	nt	nt	nt
C[C@]12CC[C@@H]3c4ccc(OC(=O)c5ccccc5)cc4CC[C@H]3[C@@H]1CC[C@@H]2O	i	i	i	i	i	i	nt	nt	nt	nt	nt
CCN1CCN(c2nc(N)c([N+](=O)[O-])c(Nc3ccc(C)c(C)c3)n2)CC1	i	i	i	i	i	i	nt	nt	nt	nt	nt
CCn1c(N)nc2c1c(=O)n(C)c(=O)n2C	i	i	i	i	i	i	nt	nt	nt	nt	nt
Brc1ccc(-c2nc3ccccc3s2)s1	i	i	96	i	95	95	66	82	87	i	67
N/C(=N\OC(=O)c1ccc2c(c1)OCO2)c1cccnc1	i	i	80.4	i	74.3	50.8	57.7	57.1	86.8	87.8	69.3
CC(=O)Nc1ccc2oc(-c3cc(F)c(F)cc3Cl)nc2c1	i	i	67.2	i	i	i	i	i	i	i	i
O=C(Nc1ccc2c(c1)OCCO2)c1ccc(Cl)cc1	i	i	73.4	i	81.2	59.4	i	74.8	92.4	76.1	i
N=c1oc2cc(O)ccc2cc1C(=O)Nc1ccc(Cl)cc1	i	i	i	i	54.7	54.5	i	i	i	i	i
CCOC(=O)c1sc(-c2ccccc2)nc1C	i	i	i	i	i	i	nt	nt	nt	nt	nt
SMILES	SENP8 block-1	SENP1 inh	SENP7 inh	Apaf1 inhib	SENP6 inh	SENP8 block-2	SENP8 conf	SENP6 confirm	SENP7 confirm	Casp3 select	SENP luc ctr
C/C(=C\C(=O)c1ccc(C)cc1)Nc1cccc(O)c1	i	i	i	i	84	76	82	87	98	70	88
CCc1sc(C(=O)Nc2cccnc2)cc1Br	i	i	79	i	84	60	i	67	91	64	72
CC1CCC(NC(=O)CCNS(=O)(=O)c2ccc3c(c2)CCC(=O)N3)CC1 (centres undefined)	i	i	i	i	i	i	nt	nt	nt	nt	nt
Cc1ccc(S(=O)(=O)NCC(=O)OCC(=O)N(C)C2CCCCC2)cc1	i	i	i	i	i	i	nt	nt	nt	nt	nt
Cc1ccc(CSCC(=O)N(C)CC(=O)Nc2ccc(Cl)c(Cl)c2)cc1	i	i	i	i	i	i	nt	nt	nt	nt	nt
c1ccc(-c2nc3ccccc3s2)nc1	i	i	79	i	90	76	i	89	99	89	i
CCOc1ccc(/C=C2\CCC(C3CCCC3)C2=O)cc1 (centres undefined)	i	i	71	i	i	i	i	i	i	i	i
CN(C)/C=C1\Oc2ccc3ccccc3c2C1=O	i	i	i	i	i	i	nt	nt	nt	nt	nt
COc1ccc(C(=O)Nc2ccc(N3CCCCCC3)cc2)cc1S(=O)(=O)N1CCOCC1	i	i	i	i	i	i	nt	nt	nt	nt	nt
COc1cc2nc(Nc3ccc(F)cc3)nc(N)c2cc1OC	i	i	67	i	63	51	66	63	90	61	70
Cc1ccc(-c2cc(-c3ccccc3)no2)cc1	i	i	98	i	97	92	i	i	71	i	i
C/C(=N\NC(=O)c1cc([N+](=O)[O-])cc([N+](=O)[O-])c1)c1ccco1	i	i	i	i	i	i	nt	nt	nt	nt	nt
COc1ccc2oc(C(=O)Nc3nnc(C)s3)c(C)c2c1	i	i	62	i	i	i	i	i	i	i	i
CCN1CCN(S(=O)(=O)c2ccc(C(=O)Nc3sc4c(c3C(N)=O)CCN(CC)C4)cc2)CC1	i	i	i	i	i	i	nt	nt	nt	nt	nt
O=C(c1ccccc1)C1CCN(C(=O)c2cccs2)CC1	i	i	i	i	i	i	nt	nt	nt	nt	nt
CC[n+]1c(/C=C/c2ccc(OC)c(OC)c2)ccc2ccccc21	i	i	i	i	i	i	nt	nt	nt	nt	nt
CC(=O)Nc1ccc(NC(=O)CCn2c(=S)oc3ccccc32)cc1	i	i	i	i	i	i	nt	nt	nt	nt	nt

From PubChem
